According to ChEMBL document CHEMBL3580591, “Effect of Apigenin on Leishmania amazonensis Is Associated with Reactive Oxygen Species Production Followed by Mitochondrial Dysfunction” (J Nat Prod, 2015):
Activity calls are given as the source filed them. The rule behind the calls is not given here.

Experiments:
[1] = tested on: Leishmania braziliensis; experiment: Induction of intracellular ROS generation in Leishmania braziliensis promastigotes at 500 uM incubated for 72 hrs by H2DCFDA dye based assay
[2] = tested on: Leishmania amazonensis; experiment: Induction of intracellular ROS generation in Leishmania amazonensis MHOM/BR/75/LTB0016 promastigotes at 96 uM incubated for 48 hrs by H2DCFDA dye based assay; assay type: functional
[3] = tested on: Leishmania amazonensis; experiment: Antiparasitic activity against Leishmania amazonensis MHOM/BR/75/LTB0016 promastigotes assessed as inhibition of cellular proliferation incubated for 24 hrs by CFSE staining based flow cytometry; assay type: functional, organism-based
How it was run: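 Promastigotes (2.5 × 10^7 cells/mL) were washed in PBS and stained with 10 μM CFSE in PBS/0.1% albumin for 15 min at 26 °C. Staining was stopped with ice-cold medium. Cells were resuspended at 1.0 × 10^6 cells/mL with compound (3−96 μM) or 0.2% DMSO for 24 h at 26 °C. Fluorescence was read by flow cytometry. Histograms are representative of three experiments.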

[4] = tested on: Leishmania amazonensis; experiment: Induction of membrane potential depolarization in Leishmania amazonensis MHOM/BR/75/LTB0016 promastigotes assessed as reduction in mitochondrial membrane potential incubated for 24 hrs by JC1 dye based fluorescence assay; assay type: functional, organism-based
How it was run: (§1)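 Promastigotes (5 × 10^6 cells/mL) were treated for 24 h with compound (3−96 μM) or 0.2% DMSO, then resuspended in HBSS at 1 × 10^7 cells/mL. They were stained with JC-1 (10 μg/mL, 10 min, 26 °C) and washed twice. Emission was read at 590 and 530 nm (excitation 480 nm), and the 590/530 ratio gives relative ΔΨm. FCCP 20 μM for 20 min served as positive control. Mean ± SE of three experiments.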

[5] = tested on: Leishmania amazonensis; experiment: Induction of intracellular ROS generation in Leishmania amazonensis MHOM/BR/75/LTB0016 promastigotes incubated for 24 hrs by H2DCFDA dye based assay; assay type: functional, organism-based
How it was run: (§2)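 Promastigotes (5 × 10^6 cells/mL) were cultured 24 h at 26 °C with compound (3−96 μM) or vehicle, then resuspended in HBSS at 1 × 10^7 cells/mL. They were loaded with 20 μM H2DCFDA for 20 min at 26 °C and read by flow cytometry. Results are fold increase over control, mean ± SE of three experiments.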

[6] = tested on: Leishmania amazonensis; experiment: Antiparasitic activity against Leishmania amazonensis MHOM/BR/75/LTB0016 promastigotes assessed as inhibition of cellular proliferation at 96 uM incubated for 24 hrs by Neubauer chamber based assay; assay type: functional; settings: MHOM/BR/75/LTB0016, 24 h
How it was run: (§3)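 Strain MHOM/BR/75/LTB0016 promastigotes were grown at 26 °C in Schneider medium (pH 7.2) with 10% heat-inactivated FCS, penicillin and streptomycin. They were seeded at 1.0 × 10^6 cells/mL with compound (3−96 μM) or DMSO vehicle (0.2% final) for 24 h at 26 °C. Density was counted in a Neubauer chamber. IC50 came from logarithmic regression. Mean ± SE of three experiments.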

[7] = tested on: Leishmania amazonensis; experiment: Induction of intracellular ROS generation in Leishmania amazonensis MHOM/BR/75/LTB0016 promastigotes at 96 uM incubated for 24 hrs in presence of GSH by H2DCFDA dye based assay; assay type: functional, organism-based
How it was run: (§4)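 Cultures held GSH, GSSG or NAC (300 μM final, in PBS) together with 96 μM compound or 0.2% DMSO for 24 h at 26 °C in Schneider medium. Cells were then stained with H2DCFDA (20 μM, 20 min, 26 °C, in HBSS) and read by flow cytometry. Results are fold ROS increase versus control, mean ± SE of three experiments.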

[8] = tested on: Leishmania amazonensis; experiment: Induction of intracellular ROS generation in Leishmania amazonensis MHOM/BR/75/LTB0016 promastigotes at 96 uM incubated for 24 hrs by H2DCFDA dye based assay; assay type: functional
How it was run: as §2

[9] = tested on: Leishmania amazonensis; experiment: Induction of ultrastructural alterations in Leishmania amazonensis MHOM/BR/75/LTB0016 promastigotes assessed as appearance of endoplasmic profiles surrounding cellular structures and cytosolic vacuolization at 12 uM incubated for 24 hrs by transmission electron microscopy; assay type: functional, organism-based
How it was run: (§5)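 Promastigotes (5 × 10^6 cells/mL) were treated for 24 h at 26 °C in Schneider medium with compound at 12, 24 or 96 μM. They were fixed in 2.5% glutaraldehyde in 0.1 M cacodylate (pH 7.2) for 40 min and postfixed in 1% OsO4, 0.8% potassium ferricyanide and 2.5 mM CaCl2 for 20 min. Cells were acetone-dehydrated and resin-embedded. Ultrathin sections were stained with uranyl acetate and lead citrate and examined by transmission electron microscopy.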

[10] = tested on: Leishmania amazonensis; experiment: Antiparasitic activity against Leishmania amazonensis MHOM/BR/75/LTB0016 promastigotes assessed as inhibition of cellular proliferation at 96 uM incubated for 24 hrs in presence of 300 uM NAC by Neubauer chamber based assay; assay type: functional, organism-based
How it was run: (§6)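 Promastigotes were preincubated with GSH, GSSG or NAC (300 μM final, in PBS) and then grown 24 h at 26 °C in Schneider medium with 96 μM compound (in DMSO) or vehicle (0.2% DMSO). Proliferation was counted in a Neubauer chamber. Mean ± SE of three experiments.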

[11] = tested on: Leishmania amazonensis; experiment: Induction of ultrastructural alterations in Leishmania amazonensis MHOM/BR/75/LTB0016 promastigotes assessed as cytoplasmic vacuolization at 12 uM incubated for 24 hrs by transmission electron microscopy
[12] = tested on: Leishmania amazonensis; experiment: Induction of ultrastructural alterations in Leishmania amazonensis MHOM/BR/75/LTB0016 promastigotes assessed as extensive swelling of parasite mitochondria at 12 to 96 uM incubated for 24 hrs by transmission electron microscopy; assay type: functional, organism-based
How it was run: as §5

[13] = tested on: Leishmania amazonensis; experiment: Induction of ultrastructural alterations in Leishmania amazonensis MHOM/BR/75/LTB0016 promastigotes assessed as rupture of trans-Golgi network at 24 uM incubated for 24 hrs by transmission electron microscopy
[14] = tested on: Leishmania amazonensis; experiment: Antiparasitic activity against Leishmania amazonensis MHOM/BR/75/LTB0016 promastigotes assessed as inhibition of cellular proliferation at 96 uM incubated for 24 hrs in presence of 300 uM GSH by Neubauer chamber based assay; assay type: functional, organism-based
How it was run: as §6

[15] = tested on: Leishmania amazonensis; experiment: Induction of ultrastructural alterations in Leishmania amazonensis MHOM/BR/75/LTB0016 promastigotes assessed as concentric membrane structures formation inside organelle at 12 to 96 uM incubated for 24 hrs by transmission electron microscopy; assay type: functional, organism-based
How it was run: as §5

[16] = tested on: Leishmania amazonensis; experiment: Induction of ultrastructural alterations in Leishmania amazonensis MHOM/BR/75/LTB0016 promastigotes assessed as washed-out appearance of mitochondria matrix and loss of cristae at 96 uM incubated for 24 hrs by transmission electron microscopy; assay type: functional, organism-based
How it was run: as §5

[17] = tested on: Leishmania amazonensis; experiment: Induction of intracellular ROS generation in Leishmania amazonensis MHOM/BR/75/LTB0016 promastigotes at 96 uM incubated for 24 hrs in presence of GSSG by H2DCFDA dye based assay; assay type: functional, organism-based
How it was run: as §4

[18] = tested on: Leishmania amazonensis; experiment: Induction of ultrastructural alterations in Leishmania amazonensis MHOM/BR/75/LTB0016 promastigotes assessed as inner mitochondrial membrane damage with washed-out matrix appearance and decreased matrix electron density at 12 to 96 uM incubated for 24 hrs by transmission electron microscopy; assay type: functional, organism-based
How it was run: as §5

[19] = tested on: Leishmania amazonensis; experiment: Antiparasitic activity against Leishmania amazonensis MHOM/BR/75/LTB0016 promastigotes assessed as inhibition of cellular proliferation incubated for 24 hrs by Neubauer chamber based assay; assay type: functional, organism-based
How it was run: as §3

[20] = tested on: Leishmania amazonensis; experiment: Induction of intracellular ROS generation in Leishmania amazonensis MHOM/BR/75/LTB0016 promastigotes at 96 uM incubated for 24 hrs in presence of NAC by H2DCFDA dye based assay; assay type: functional, organism-based
How it was run: as §4

[21] = tested on: Leishmania amazonensis; experiment: Induction of membrane potential depolarization in Leishmania amazonensis MHOM/BR/75/LTB0016 promastigotes assessed as reduction in mitochondrial membrane potential at 96 uM incubated for 24 hrs by JC1 dye based fluorescence assay; assay type: functional; settings: MHOM/BR/75/LTB0016, 24 h
How it was run: as §1

[22] = tested on: Leishmania amazonensis; experiment: Antiparasitic activity against Leishmania amazonensis MHOM/BR/75/LTB0016 promastigotes assessed as inhibition of cellular proliferation incubated for 48 hrs by CFSE staining based flow cytometry; assay type: functional, organism-based; settings: MHOM/BR/75/LTB0016, 48 h
[23] = tested on: Leishmania amazonensis; experiment: Antiparasitic activity against Leishmania amazonensis MHOM/BR/75/LTB0016 promastigotes assessed as inhibition of cellular proliferation at 96 uM incubated for 24 hrs in presence of 300 uM GSSG by Neubauer chamber based assay; assay type: functional, organism-based
How it was run: as §6

[24] = tested on: Leishmania amazonensis; experiment: Induction of membrane potential depolarization in Leishmania amazonensis MHOM/BR/75/LTB0016 promastigotes assessed as reduction in mitochondrial membrane potential at 20 uM incubated for 24 hrs by JC1 dye based fluorescence assay; settings: MHOM/BR/75/LTB0016, 24 h, read-out: INH

With `O=C(O[C@@H]1Cc2c(O)cc(O)cc2O[C@@H]1c1cc(O)c(O)c(O)c1)c1cc(O)c(O)c(O)c1` [EPIGALOCATECHIN GALLATE] the “fold change (FC)” value [1] was 2.9.
`O=c1c(O)c(-c2ccc(O)c(O)c2)oc2cc(O)cc(O)c12` [QUERCETIN] was tested, and the “fold change (FC)” value [2] was 4.4.
With `O=c1cc(-c2ccc(O)cc2)oc2cc(O)cc(O)c12` [APIGENIN] the inhibition [3] was “Dose-dependent effect”, the Activity [4] was “Dose-dependent effect” and the Activity [5] was “Dose-dependent effect”. The inhibition at 96 µM [6] was 75%, the Activity [7] was “inactive” and the “fold change (FC)” value [8] was 2.9. The Activity [9] was “Active”, the Activity [10] was “inactive” and the Activity [11] was “Active”. For the same molecule, the Activity [12] was “Active”, the Activity [13] was “Active” and the Activity [14] was “inactive”. The Activity [15] was “Active”, the Activity [16] was “Active” and the Activity [17] was “Active”. The Activity [18] was “Active”, the inhibition [19] was “Dose-dependent effect” and the IC50 ([19]; MHOM/BR/75/LTB0016, 24 h) was 23.7 µM. For the same molecule, the Activity [20] was “inactive”, the inhibition at 96 µM [21] was 78.3% and the IC50 [22] was 31.4 µM. For the same molecule, the Activity [23] was “Active”.
Work on `N#CC(C#N)=NNc1ccc(OC(F)(F)F)cc1` yielded an inhibition at 20 µM [24] of 79.8%.
